Reference: ChEMBL document CHEMBL1629526, “4-[1-(Substituted aryl/alkyl carbonyl)-benzoimidazol-2-yl]-benzenesulfonic acids: synthesis, antimicrobial activity, QSAR studies, and antiviral evaluation” (Eur J Med Chem, 2010)
Converted amounts (≈) assume the structure as drawn.

Assays:
[1] = Cytotoxicity against human HeLa cells assessed as cell viability by MTS assay; format: cell-based; settings: HeLa cells
How it was run: (§1)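 Uninfected cultures were run in parallel with the antiviral assays. Viability was read by colorimetric formazan MTS assay.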

[2] = Cytotoxicity against human HeLa cells assessed as altered cell morphology; format: cell-based
How it was run: (§2)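 Uninfected cell cultures run alongside the antiviral assays, exposed to serial compound dilutions and incubated at 37 °C for 2–4 days. Toxicity was scored microscopically and reported as the minimum cytotoxic concentration (MCC), the lowest concentration causing a detectable change in normal cell morphology.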

[3] = system: Vesicular stomatitis virus; assay: Antiviral activity against Vesicular stomatitis virus infected in human HeLa cells assessed as inhibition of virus induced cytopathicity after 2 to 4 days by MTS assay; format: functional, organism-based
Coxsackievirus B4 [4] = assay: Antiviral activity against coxsackievirus B4 infected in human HeLa cells assessed as inhibition of virus induced cytopathicity after 2 to 4 days by MTS assay; format: functional, organism-based; settings: Enterovirus B
[5] = system: Respiratory syncytial virus; assay: Antiviral activity against Respiratory syncytial virus infected in human HeLa cells assessed as inhibition of virus induced cytopathicity after 2 to 4 days by MTS assay; format: functional, organism-based
[6] = Cytotoxicity against african green monkey Vero cells assessed as altered cell morphology; format: cell-based; settings: chlorocebus sabaeus; how it was run: as §2
[7] = Cytotoxicity against MDCK cells assessed as cell viability by MTS assay; format: cell-based, Canis lupus familiaris; settings: dog, MDCK cells; how it was run: as §1
[8] = Cytotoxicity against MDCK cells assessed as altered cell morphology; format: cell-based, Canis lupus familiaris; settings: dog; how it was run: as §2
Influenza A virus [9] = assay: Antiviral activity against Influenza A H1N1 virus subtype infected in MDCK cells assessed as inhibition of virus induced cytopathicity by visual scoring of CPE; format: functional, organism-based
Influenza A virus [10] = assay: Antiviral activity against Influenza A H1N1 virus subtype infected in MDCK cells assessed as inhibition of virus induced cytopathicity after 2 to 4 days by MTS assay; format: functional, organism-based
Influenza A virus [11] = assay: Antiviral activity against Influenza A H3N2 virus subtype infected in MDCK cells assessed as inhibition of virus induced cytopathicity after 2 to 4 days by MTS assay; format: functional, organism-based
Influenza B virus [12] = assay: Antiviral activity against Influenza B virus infected in MDCK cells assessed as inhibition of virus induced cytopathicity by visual scoring of CPE; format: functional, organism-based
Influenza B virus [13] = assay: Antiviral activity against Influenza B virus infected in MDCK cells assessed as inhibition of virus induced cytopathicity after 2 to 4 days by MTS assay; format: functional, organism-based
[14] = Cytotoxicity against human HEL cells assessed as altered cell morphology; format: cell-based; how it was run: as §2
Human alphaherpesvirus 1 [15] = assay: Antiviral activity against Herpes simplex virus 1 KOS infected in HEL cells assessed as inhibition of virus induced cytopathicity after 2 to 4 days by MTS assay; format: functional, organism-based; settings: Human alphaherpesvirus 1, KOS
Human alphaherpesvirus 2 = assay: Antiviral activity against Herpes simplex virus 2 G infected in HEL cells assessed as inhibition of virus induced cytopathicity after 2 to 4 days by MTS assay; format: functional, organism-based; settings: Human alphaherpesvirus 2, strain G
Vaccinia virus = assay: Antiviral activity against Vaccinia virus infected in HEL cells assessed as inhibition of virus induced cytopathicity after 2 to 4 days by MTS assay; format: functional, organism-based; settings: Orthopoxvirus vaccinia
[16] = system: Vesicular stomatitis virus; assay: Antiviral activity against Vesicular stomatitis virus infected in HEL cells assessed as inhibition of virus induced cytopathicity after 2 to 4 days by MTS assay; format: functional, organism-based
Human alphaherpesvirus 1 [17] = assay: Antiviral activity against thymidine kinase deficient acyclovir-resistant Herpes simplex virus 1 KOS infected in HEL cells assessed as inhibition of virus induced cytopathicity after 2 to 4 days by MTS assay; format: functional, organism-based; settings: Human alphaherpesvirus 1, KOS
[18] = system: Vesicular stomatitis virus; assay: Antiviral activity against Vesicular stomatitis virus infected in human HeLa cells assessed as inhibition of virus induced cytopathicity by visual scoring of CPE; format: functional, organism-based
Coxsackievirus B4 [19] = assay: Antiviral activity against coxsackievirus B4 infected in human HeLa cells assessed as inhibition of virus induced cytopathicity by visual scoring of CPE; format: functional, organism-based; settings: Enterovirus B
[20] = system: Respiratory syncytial virus; assay: Antiviral activity against Respiratory syncytial virus infected in human HeLa cells assessed as inhibition of virus induced cytopathicity by visual scoring of CPE; format: functional, organism-based
Human respirovirus 3 = assay: Antiviral activity against parainfluenza-3 virus infected in african green monkey Vero cells assessed as inhibition of virus induced cytopathicity after 2 to 4 days by MTS assay; format: functional, organism-based; settings: Human respirovirus 3, Vero
[21] = system: Mammalian orthoreovirus 1; assay: Antiviral activity against Reovirus 1 virus infected in african green monkey Vero cells assessed as inhibition of virus induced cytopathicity after 2 to 4 days by MTS assay; format: functional, organism-based; settings: Mammalian orthoreovirus 1, Vero
Coxsackievirus B4 [22] = assay: Antiviral activity against Coxsackie virus B4 infected in african green monkey Vero cells assessed as inhibition of virus induced cytopathicity after 2 to 4 days by MTS assay; format: functional, organism-based; settings: Enterovirus B
Punta Toro virus = assay: Antiviral activity against Punta Toro virus infected in african green monkey Vero cells assessed as inhibition of virus induced cytopathicity after 2 to 4 days by MTS assay; format: functional, organism-based
Influenza A virus [23] = assay: Antiviral activity against Influenza A H3N2 virus subtype infected in MDCK cells assessed as inhibition of virus induced cytopathicity by visual scoring of CPE; format: functional, organism-based

| SMILES | CC50 [1] | MCC [2] | EC50 (Coxsackievirus B4 [4]) | EC50 [5] | MCC [6] | CC50 [7] | MCC [8] | EC50 (Influenza A virus [9]) | EC50 (Influenza A virus [10]) | EC50 (Influenza A virus [11]) | EC50 (Influenza B virus [12]) | EC50 (Influenza B virus [13]) | other results |
| --- | --- | --- | --- | --- | --- | --- | --- | --- | --- | --- | --- | --- | --- |
| Nc1ncnc2c1ncn2C[C@H](O)CO [(S)-DHPA] | > 250 µg/mL | > 250 µg/mL | > 250 µg/mL | > 250 µg/mL | > 250 µg/mL |  |  |  |  |  |  |  | EC50 [3]: > 250 µg/mL |
| NC12CC3CC(CC(C3)C1)C2 [AMANTADINE] |  |  |  |  |  | > 200 µg/mL | > 200 µg/mL | 18 µg/mL (≈ 119 µM) | 44 µg/mL (≈ 291 µM) | 0.2 µg/mL (≈ 1.32 µM) | > 200 µg/mL | > 200 µg/mL |  |
| NC(=O)c1ncn([C@@H]2O[C@H](CO)[C@@H](O)[C@H]2O)n1 [RIBAVIRIN] | > 250 µg/mL | > 250 µg/mL | 14 µg/mL (≈ 57.3 µM) | 2.8 µg/mL (≈ 11.5 µM) | > 250 µg/mL |  | > 100 µg/mL | 9 µg/mL (≈ 36.9 µM) | 12 µg/mL (≈ 49.1 µM) | 8.4 µg/mL (≈ 34.4 µM) | 7 µg/mL (≈ 28.7 µM) | 4.3 µg/mL (≈ 17.6 µM) | MCC [14]: > 250 µg/mL; EC50 (Human alphaherpesvirus 1 [15]): 1 µg/mL (≈ 4.09 µM); EC50 (Human alphaherpesvirus 2): 2 µg/mL (≈ 8.19 µM); EC50 (Vaccinia virus): 10 µg/mL (≈ 40.9 µM); EC50 [16]: > 250 µg/mL; EC50 (Human alphaherpesvirus 1 [17]): 2 µg/mL (≈ 8.19 µM); EC50 [18]: 10 µg/mL (≈ 40.9 µM); EC50 (Coxsackievirus B4 [19]): 50 µg/mL (≈ 205 µM); EC50 [20]: 6 µg/mL (≈ 24.6 µM); EC50 (Human respirovirus 3): 95 µg/mL (≈ 389 µM); EC50 [21]: 112 µg/mL (≈ 459 µM); EC50 (Coxsackievirus B4 [22]): 250 µg/mL (≈ 1020 µM); EC50 (Punta Toro virus): 112 µg/mL (≈ 459 µM) |
| CC(N)C12CC3CC(CC(C3)C1)C2 (stereo not given) [RIMANTADINE] |  |  |  |  |  | > 200 µg/mL | > 200 µg/mL | 4 µg/mL (≈ 22.3 µM) | 12 µg/mL (≈ 66.9 µM) | 0.02 µg/mL (≈ 0.112 µM) | > 200 µg/mL | > 200 µg/mL | EC50 (Influenza A virus [23]): 0.03 µg/mL (≈ 0.167 µM) |
